Blank lines part the entries; values can stand above or below the molecule they belong to.
How the values were obtained:
[1] = target: Histone deacetylase; experiment: Inhibition of HDAC in human HeLa cell nuclear extracts by fluorimetric assay; type: protein assay
[2] = tested on: HCT-116; experiment: cells; type: functional; conditions: Homo sapiens, HCT-116, 72 h
[3] = tested on: HeLa; experiment: cells; type: functional; conditions: Homo sapiens, 72 h
[4] = tested on: U-937; experiment: cells; type: functional; conditions: Homo sapiens, U-937, 72 h
[5] = tested on: HuT78; experiment: cells; type: functional; conditions: Homo sapiens, HuT78, 72 h
[6] = Metabolic stability in human liver microsomes at 10 uM after 30 mins; type: ADME, Microsome; conditions: read-out: Stability
Procedure, shortened: (§1)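 Compound at 10 µM incubated with human or mouse liver microsomes. Read-out is the percentage of parent remaining after 30 min.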

[7] = Metabolic stability in mouse liver microsomes at 10 uM after 30 mins; type: ADME, Microsome; conditions: read-out: Stability; procedure, shortened: as §1
[8] = Apparent permeability of the compound by PAMPA assay; type: ADME
[9] = target: T1, Cytochrome P450 1A2 (Homo sapiens, UniProt P05177); experiment: Inhibition of CYP1A2 at 50 uM; type: ADME
T1 sequence (P05177 whole entry): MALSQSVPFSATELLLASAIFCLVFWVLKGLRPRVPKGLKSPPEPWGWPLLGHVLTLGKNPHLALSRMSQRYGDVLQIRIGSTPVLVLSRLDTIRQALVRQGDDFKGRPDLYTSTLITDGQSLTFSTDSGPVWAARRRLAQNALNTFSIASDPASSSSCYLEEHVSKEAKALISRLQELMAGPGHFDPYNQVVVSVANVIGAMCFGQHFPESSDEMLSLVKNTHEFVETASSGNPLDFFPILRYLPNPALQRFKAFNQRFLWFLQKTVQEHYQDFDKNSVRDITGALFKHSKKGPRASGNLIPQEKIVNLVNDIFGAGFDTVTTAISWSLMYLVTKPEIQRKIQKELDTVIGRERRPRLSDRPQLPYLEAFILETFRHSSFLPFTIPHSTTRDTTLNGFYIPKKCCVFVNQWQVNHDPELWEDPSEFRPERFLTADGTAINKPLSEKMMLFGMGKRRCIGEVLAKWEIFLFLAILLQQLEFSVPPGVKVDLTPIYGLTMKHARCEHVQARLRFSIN

[10] = target: T2, Cytochrome P450 2A6 (Homo sapiens, UniProt P11509); experiment: Inhibition of CYP2A6 at 50 uM; type: ADME
T2 sequence (P11509 whole entry): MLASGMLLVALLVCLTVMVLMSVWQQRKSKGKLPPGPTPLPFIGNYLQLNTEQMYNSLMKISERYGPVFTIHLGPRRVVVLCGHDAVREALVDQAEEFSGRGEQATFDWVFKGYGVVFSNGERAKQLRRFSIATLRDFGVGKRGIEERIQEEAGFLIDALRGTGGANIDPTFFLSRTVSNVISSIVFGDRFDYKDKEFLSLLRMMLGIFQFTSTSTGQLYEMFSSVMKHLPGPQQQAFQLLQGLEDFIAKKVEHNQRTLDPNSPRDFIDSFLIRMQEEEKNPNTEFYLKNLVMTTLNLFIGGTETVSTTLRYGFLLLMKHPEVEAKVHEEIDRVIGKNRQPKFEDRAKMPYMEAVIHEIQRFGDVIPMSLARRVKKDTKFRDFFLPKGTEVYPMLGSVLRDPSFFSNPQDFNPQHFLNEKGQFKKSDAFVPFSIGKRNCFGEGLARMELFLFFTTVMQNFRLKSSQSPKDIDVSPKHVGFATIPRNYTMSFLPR

[11] = target: T3, Cytochrome P450 2C8 (Homo sapiens, UniProt P10632); experiment: Inhibition of CYP2C8 at 50 uM; type: ADME
T3 sequence (P10632 whole entry): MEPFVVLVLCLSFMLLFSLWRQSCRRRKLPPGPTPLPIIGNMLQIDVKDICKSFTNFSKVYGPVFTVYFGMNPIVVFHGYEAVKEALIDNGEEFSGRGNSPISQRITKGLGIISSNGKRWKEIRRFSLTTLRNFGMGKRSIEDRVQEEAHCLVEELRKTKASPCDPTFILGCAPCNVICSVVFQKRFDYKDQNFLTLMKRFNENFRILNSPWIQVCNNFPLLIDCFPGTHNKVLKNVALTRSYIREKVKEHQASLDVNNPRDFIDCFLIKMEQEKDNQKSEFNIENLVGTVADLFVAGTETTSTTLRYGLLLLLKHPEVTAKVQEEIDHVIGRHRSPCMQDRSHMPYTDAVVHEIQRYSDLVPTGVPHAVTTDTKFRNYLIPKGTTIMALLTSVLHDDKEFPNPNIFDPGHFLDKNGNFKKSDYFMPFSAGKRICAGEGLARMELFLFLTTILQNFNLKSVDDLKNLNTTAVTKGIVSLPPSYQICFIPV

[12] = target: Cytochrome P450 2C19 (Homo sapiens, UniProt P33261); experiment: Inhibition of CYP2C19 at 50 uM; type: ADME
[13] = target: Cytochrome P450 3A4 (Homo sapiens, UniProt P08684); experiment: Inhibition of CYP3A4 at 50 uM; type: ADME
[14] = target: Cytochrome P450 2D6 (Homo sapiens, UniProt P10635); experiment: Inhibition of CYP2D6 at 50 uM; type: ADME
[15] = target: Voltage-gated inwardly rectifying potassium channel KCNH2 (Homo sapiens, UniProt Q12809); experiment: Inhibition of human ERG channel
[16] = Oral bioavailability in CD1 mouse at 3 mg/kg; type: ADME, organism-based; conditions: in vivo
Procedure, shortened: (§2)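 Cassette PK study in CD1 mice, dosed 3 mg/kg po and 1 mg/kg iv. Cmax was measured in plasma and spleen, and oral bioavailability F was derived.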

[17] = Cmax in CD1 mouse spleen at 3 mg/kg, po or 1 mg/kg, iv; type: ADME, organism-based; procedure, shortened: as §2
[18] = Cmax in CD1 mouse plasma at 3 mg/kg, po or 1 mg/kg, iv; type: ADME, organism-based; procedure, shortened: as §2
[19] = tested on: HCT-116; experiment: Antitumor activity against human HCT116 cells xenografted in CrTac:NCr-Fox1 (nu) athymic mouse assessed as tumor weight at 50 mg/kg, po qd for 16 days relative to untreated control; type: functional
Procedure, shortened: (§3)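 Female athymic mice (n = 14) bearing established bilateral HCT116 colon carcinoma xenografts; oral dosing once daily for 16 days at 50 mg/kg. Read-outs are final tumour weight and mean tumour volume, each relative to control. Body weight was monitored.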

[20] = tested on: HCT-116; experiment: Antitumor activity against human HCT116 cells xenografted in CrTac:NCr-Fox1 (nu) athymic mouse assessed as tumor volume at 50 mg/kg, po qd for 16 days relative to untreated control; type: functional; procedure, shortened: as §3
[21] = Drug level in tumor of human HCT116 cells xenografted in CrTac:NCr-Fox1 (nu) athymic mouse at 50 mg/kg, po qd for 16 days measured after 4 hrs; type: ADME, organism-based, Neoplasm, HCT-116; set-up: dose 50 mg/kg, route oral; conditions: in vivo
Procedure, shortened: (§4)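 Tissue levels measured in female athymic mice bearing bilateral HCT116 xenografts after oral 50 mg/kg once daily for 16 days. Sampled at 0.5, 1 and 4 h post dose. Plasma is reported in nM; tumour and spleen in nmol/kg. The 1 h values are the mean of three samples; 0.5 and 4 h values are means of two.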

[22] = Drug level in tumor of human HCT116 cells xenografted in CrTac:NCr-Fox1 (nu) athymic mouse at 50 mg/kg, po qd for 16 days measured after 1 hr; type: ADME, organism-based, Neoplasm, HCT-116; set-up: dose 50 mg/kg, route oral; conditions: in vivo; procedure, shortened: as §4
[23] = Drug level in tumor of human HCT116 cells xenografted in CrTac:NCr-Fox1 (nu) athymic mouse at 50 mg/kg, po qd for 16 days measured after 0.5 hrs; type: ADME, organism-based, Neoplasm, HCT-116; set-up: dose 50 mg/kg, route oral; conditions: in vivo; procedure, shortened: as §4
[24] = tested on: Spleen; experiment: Drug level in spleen of human HCT116 cells xenografted in CrTac:NCr-Fox1 (nu) athymic mouse at 50 mg/kg, po qd for 16 days measured after 0.5 hrs; type: ADME, organism-based, HCT-116; set-up: dose 50 mg/kg, route oral; conditions: in vivo; procedure, shortened: as §4
[25] = tested on: Spleen; experiment: Drug level in spleen of human HCT116 cells xenografted in CrTac:NCr-Fox1 (nu) athymic mouse at 50 mg/kg, po qd for 16 days measured after 1 hr; type: ADME, organism-based, HCT-116; set-up: dose 50 mg/kg, route oral; conditions: in vivo; procedure, shortened: as §4
[26] = tested on: Spleen; experiment: Drug level in spleen of human HCT116 cells xenografted in CrTac:NCr-Fox1 (nu) athymic mouse at 50 mg/kg, po qd for 16 days measured after 4 hrs; type: ADME, organism-based, HCT-116; set-up: dose 50 mg/kg, route oral; conditions: in vivo; procedure, shortened: as §4
[27] = Drug level in plasma of human HCT116 cells xenografted in CrTac:NCr-Fox1 (nu) athymic mouse at 50 mg/kg, po qd for 16 days measured after 1 hr; type: ADME, organism-based, HCT-116; set-up: dose 50 mg/kg, route oral; conditions: read-out: Drug uptake; procedure, shortened: as §4
[28] = Drug level in plasma of human HCT116 cells xenografted in CrTac:NCr-Fox1 (nu) athymic mouse at 50 mg/kg, po qd for 16 days measured after 4 hrs; type: ADME, organism-based, HCT-116; set-up: dose 50 mg/kg, route oral; conditions: read-out: Drug uptake; procedure, shortened: as §4
[29] = Permeability from basolateral to apical side in human Caco-2 cells; type: ADME, cell-based; conditions: read-out: permeability
[30] = tested on: Mus musculus; experiment: Inhibition of HDAC in tumor tissue of human HCT116 cells xenografted CrTac:NCr-Fox1 (nu) athymic mouse assessed as increase in histone H3 acetylation at 50 mg/kg, po qd for 16 days measured 1 hr post dose by Western blot relative to untreated control; type: functional, HCT-116
Procedure, shortened: (§5)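 Female athymic nude mice bearing established bilateral HCT116 colon carcinoma xenografts (n = 14), dosed orally once daily for 16 days at 50 mg/kg. Tumour tissue taken after the final dose; histone H3 acetylation by Western blot with anti-acetylated H3 antibody. Band intensity by densitometry, normalised to GAPDH, and expressed as % of DMSO controls. One animal per value, n = 1–3.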

[31] = tested on: Mus musculus; experiment: Inhibition of HDAC in human HCT116 cells xenografted CrTac:NCr-Fox1 (nu) athymic mouse assessed as increase in histone H3 acetylation at 50 mg/kg, po qd for 16 days measured 4 hrs post dose by Western blot relative to untreated control; type: functional, HCT-116; procedure, shortened: as §5
[32] = tested on: HeLa; experiment: Growth inhibition of human HeLa cells at 10 uM after 72 hrs by SRB assay; type: functional; conditions: read-out: GI

Chain of Cytochrome P450 3A4 (P08684 whole entry): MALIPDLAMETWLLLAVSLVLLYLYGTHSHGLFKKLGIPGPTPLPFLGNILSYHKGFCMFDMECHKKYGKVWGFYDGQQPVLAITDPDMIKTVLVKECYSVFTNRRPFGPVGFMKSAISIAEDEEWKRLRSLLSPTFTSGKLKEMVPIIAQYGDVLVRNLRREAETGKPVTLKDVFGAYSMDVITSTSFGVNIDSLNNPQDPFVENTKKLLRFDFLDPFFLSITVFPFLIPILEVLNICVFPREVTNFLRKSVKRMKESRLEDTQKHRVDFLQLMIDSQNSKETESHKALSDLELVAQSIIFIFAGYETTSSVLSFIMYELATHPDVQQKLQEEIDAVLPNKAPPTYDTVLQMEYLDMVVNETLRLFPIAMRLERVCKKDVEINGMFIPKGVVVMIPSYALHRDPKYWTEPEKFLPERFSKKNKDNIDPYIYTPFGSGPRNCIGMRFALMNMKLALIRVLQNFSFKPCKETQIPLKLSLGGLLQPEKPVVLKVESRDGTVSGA
Chain of Cytochrome P450 2C19 (P33261 whole entry): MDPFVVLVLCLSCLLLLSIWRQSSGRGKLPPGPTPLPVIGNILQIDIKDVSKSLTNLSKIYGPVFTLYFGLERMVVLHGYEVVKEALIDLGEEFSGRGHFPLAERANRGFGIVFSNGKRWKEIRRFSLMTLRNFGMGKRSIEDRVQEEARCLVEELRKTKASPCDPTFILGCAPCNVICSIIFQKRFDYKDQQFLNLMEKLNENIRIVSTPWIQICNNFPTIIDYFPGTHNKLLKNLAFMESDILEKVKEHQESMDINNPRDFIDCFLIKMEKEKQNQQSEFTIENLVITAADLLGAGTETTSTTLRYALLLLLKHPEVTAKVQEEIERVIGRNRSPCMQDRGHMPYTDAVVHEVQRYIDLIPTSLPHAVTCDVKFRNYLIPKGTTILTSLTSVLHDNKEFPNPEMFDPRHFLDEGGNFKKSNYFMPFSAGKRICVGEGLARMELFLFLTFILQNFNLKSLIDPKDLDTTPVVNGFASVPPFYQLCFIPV
Chain of Cytochrome P450 2D6 (P10635 whole entry): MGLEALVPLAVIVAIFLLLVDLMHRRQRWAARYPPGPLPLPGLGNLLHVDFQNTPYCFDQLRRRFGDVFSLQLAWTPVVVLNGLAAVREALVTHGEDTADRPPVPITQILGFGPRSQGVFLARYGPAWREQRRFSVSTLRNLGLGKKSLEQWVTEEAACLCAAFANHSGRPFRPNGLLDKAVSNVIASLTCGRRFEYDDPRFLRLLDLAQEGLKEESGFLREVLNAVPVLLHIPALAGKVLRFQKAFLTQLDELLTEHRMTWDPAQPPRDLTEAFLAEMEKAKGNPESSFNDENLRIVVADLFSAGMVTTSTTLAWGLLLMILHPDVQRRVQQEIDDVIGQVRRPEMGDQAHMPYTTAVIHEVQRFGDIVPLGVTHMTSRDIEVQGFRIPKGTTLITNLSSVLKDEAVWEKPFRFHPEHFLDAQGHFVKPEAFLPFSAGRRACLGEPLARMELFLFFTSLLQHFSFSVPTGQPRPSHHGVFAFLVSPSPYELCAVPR
Chain of Voltage-gated inwardly rectifying potassium channel KCNH2 (Q12809 whole entry): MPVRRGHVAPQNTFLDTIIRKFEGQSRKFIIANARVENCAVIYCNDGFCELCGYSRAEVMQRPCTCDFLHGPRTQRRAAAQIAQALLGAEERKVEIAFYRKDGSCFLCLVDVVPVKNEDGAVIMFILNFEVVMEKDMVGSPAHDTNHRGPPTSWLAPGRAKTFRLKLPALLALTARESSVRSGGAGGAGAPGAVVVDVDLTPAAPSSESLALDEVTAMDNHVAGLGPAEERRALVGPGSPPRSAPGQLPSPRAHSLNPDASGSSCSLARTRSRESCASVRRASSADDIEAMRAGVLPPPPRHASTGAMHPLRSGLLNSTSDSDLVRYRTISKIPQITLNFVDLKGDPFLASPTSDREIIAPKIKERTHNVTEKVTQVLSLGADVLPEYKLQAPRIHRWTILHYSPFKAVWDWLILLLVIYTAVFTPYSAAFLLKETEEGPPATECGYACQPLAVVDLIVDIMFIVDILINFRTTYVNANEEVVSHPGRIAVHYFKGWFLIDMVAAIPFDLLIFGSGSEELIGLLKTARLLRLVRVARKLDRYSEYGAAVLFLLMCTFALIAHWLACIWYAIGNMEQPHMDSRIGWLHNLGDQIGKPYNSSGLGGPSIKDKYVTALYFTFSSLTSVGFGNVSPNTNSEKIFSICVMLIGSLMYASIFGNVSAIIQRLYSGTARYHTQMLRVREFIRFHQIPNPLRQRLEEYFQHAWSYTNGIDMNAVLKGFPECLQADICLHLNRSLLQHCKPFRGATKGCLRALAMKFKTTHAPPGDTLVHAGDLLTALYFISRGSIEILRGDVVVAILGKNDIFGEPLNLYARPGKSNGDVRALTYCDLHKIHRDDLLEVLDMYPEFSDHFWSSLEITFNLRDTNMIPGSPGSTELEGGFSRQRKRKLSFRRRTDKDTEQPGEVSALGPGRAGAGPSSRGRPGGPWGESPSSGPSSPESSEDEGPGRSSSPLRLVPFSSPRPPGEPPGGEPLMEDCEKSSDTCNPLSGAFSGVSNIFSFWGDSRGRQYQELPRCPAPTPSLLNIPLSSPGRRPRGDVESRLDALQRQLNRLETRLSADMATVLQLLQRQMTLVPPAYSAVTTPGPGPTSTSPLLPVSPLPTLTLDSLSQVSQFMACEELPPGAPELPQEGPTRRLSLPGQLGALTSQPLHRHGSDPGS

SMILES: O=C(NO)c1cnc(N2C[C@H]3CN(Cc4ccc(Cl)cc4)C[C@H]3C2)nc1
IC50 [1]: 42 nM
GI50 [2]: 490 nM
GI50 [3]: 690 nM
GI50 [4]: 230 nM
GI50 [5]: 190 nM

SMILES: COc1ccc(CN2C[C@@H]3CN(c4ncc(C(=O)NO)cn4)C[C@@H]3C2)cc1
IC50 [1]: 95 nM
GI50 [2]: 900 nM
GI50 [3]: 950 nM
GI50 [4]: 550 nM
GI50 [5]: 290 nM

SMILES: O=C(NO)c1cnc(N2C[C@@H]3CN(S(=O)(=O)c4cc(C(F)(F)F)cc(C(F)(F)F)c4)C[C@@H]3C2)nc1
IC50 [1]: 433 nM
GI50 [2]: 1700 nM
GI50 [4]: 1250 nM
GI50 [5]: 700 nM
inhibition of growth at 10 µM [32]: 42%

SMILES: O=C(NO)c1cnc(N2C[C@@H]3CN(S(=O)(=O)c4ccc(OC(F)(F)F)cc4)C[C@@H]3C2)nc1
IC50 [1]: 123 nM
GI50 [2]: 530 nM
GI50 [3]: 940 nM
GI50 [4]: 980 nM
GI50 [5]: 500 nM

More lines, main results first:

IC50 [1]: 64 nM
GI50 [2]: 740 nM
GI50 [3]: 1130 nM
GI50 [4]: 480 nM
SMILES: O=C(NO)c1cnc(N2C[C@@H]3CN(S(=O)(=O)c4ccc5ccccc5c4)C[C@@H]3C2)nc1
GI50 [5]: 300 nM

IC50 [1]: 13 nM
GI50 [2]: 120 nM
GI50 [3]: 260 nM
GI50 [4]: 72 nM
remaining at 0.5 h, 10 µM [6]: 72%
remaining at 0.5 h, 10 µM [7]: 45%
Papp [8]: 0.5 ×10⁻⁶ cm/s
inhibition (INH) [9]: Not Active
inhibition (INH) [10]: Not Active
inhibition (INH) [11]: Not Active
inhibition (INH) [12]: Not Active
inhibition (INH) [13]: Not Active
IC50 [14]: 10000 nM
bioavailability [16]: 15%
Cmax [17]: 218 ng/mL
Cmax [18]: 31 ng/mL
Drug uptake [21]: 154 nmol/kg
Drug uptake [22]: 215 nmol/kg
Drug uptake [23]: 80 nmol/kg
Drug uptake [24]: 620 nmol/kg
Drug uptake [25]: 1260 nmol/kg
Drug uptake [26]: 500 nmol/kg
concentration at 1 h [27]: 14 nM
concentration at 4 h [28]: 25 nM
Papp B→A [29]: 9.4 ×10⁻⁶ cm/s
SMILES: O=C(NO)c1cnc(N2C[C@H]3CN(Cc4ccc5ccccc5c4)C[C@H]3C2)nc1
GI50 [5]: 79 nM
IC50 [15]: 4100 nM
T/C [19]: 80%
Activity [20]: 28%
fold change (FC) [30]: 2
fold change (FC) [31]: 2

IC50 [1]: 45 nM
GI50 [2]: 700 nM
GI50 [3]: 1260 nM
GI50 [4]: 450 nM
SMILES: O=C(NO)c1ccc(N2C[C@H]3CN(Cc4ccc5ccccc5c4)C[C@H]3C2)nc1
GI50 [5]: 340 nM

IC50 [1]: 12 nM
GI50 [2]: 590 nM
GI50 [3]: 210 nM
GI50 [4]: 390 nM
SMILES: O=C(NO)c1cnc(N2C[C@H]3CN(C(=O)c4ccc5ccccc5c4)C[C@H]3C2)nc1
GI50 [5]: 200 nM

IC50 [1]: 122 nM
GI50 [2]: 1800 nM
GI50 [3]: 3950 nM
GI50 [4]: 900 nM
SMILES: O=C(NO)c1cnc(N2C[C@H]3CN(C(=O)CCCOc4ccccc4)C[C@H]3C2)nc1
GI50 [5]: 800 nM
